According to ChEMBL document CHEMBL1135535, “Discovery and optimization of a series of carbazole ureas as NPY5 antagonists for the treatment of obesity” (J Med Chem, 2002):
One block for each compound: values may come before it.

How the values were obtained:
[1] = molecular target: T1, Neuropeptide Y receptor type 5 (Homo sapiens, UniProt Q15761); experiment: Binding affinity to the human Neuropeptide Y receptor Y5 (NPY5)
T1 sequence (Q15761 whole entry): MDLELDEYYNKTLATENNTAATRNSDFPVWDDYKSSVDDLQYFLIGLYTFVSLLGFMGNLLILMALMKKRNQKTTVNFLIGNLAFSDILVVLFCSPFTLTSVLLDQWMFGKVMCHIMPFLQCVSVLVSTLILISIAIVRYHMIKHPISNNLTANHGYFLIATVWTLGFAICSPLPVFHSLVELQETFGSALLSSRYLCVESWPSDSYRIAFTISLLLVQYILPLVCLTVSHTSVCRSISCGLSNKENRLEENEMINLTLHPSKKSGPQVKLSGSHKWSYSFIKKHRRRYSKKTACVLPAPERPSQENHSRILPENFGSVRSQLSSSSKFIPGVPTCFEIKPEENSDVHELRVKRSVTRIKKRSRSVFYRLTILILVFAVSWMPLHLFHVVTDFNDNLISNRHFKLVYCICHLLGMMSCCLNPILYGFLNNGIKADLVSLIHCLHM
In short: (§1)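 Membranes from Hi5 insect cells infected 48 h with baculovirus carrying rat or human NPY-5 receptor, prepared by sonication in hypotonic Tris/EDTA/sucrose buffer and harvested on a 41% sucrose cushion. 0.01 µCi [125I]PYY incubated with membranes and compound in HEPES buffer (CaCl2, MgCl2, 0.5% BSA, pH 7.4) for 2 h at room temperature. Filtered onto PEI-treated GF/C plates, then scintillation counted.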

Salmonella typhimurium [2] = experiment: Ames activity in TA 98+S9, expressed as maximum fold increase in mutation frequency; NI means no increase; format: functional, organism-based; conditions: Salmonella enterica subsp. enterica serovar Typhimurium
In short: (§2)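 Salmonella typhimurium TA98 plate incorporation assay with S9 mix. The S9 is the postmitochondrial fraction of livers from Aroclor 1254-treated Sprague–Dawley rats, supplemented with cofactors for NADPH generation. Tested across 6–2000 μg/plate. The value is the maximum increase in mutation frequency relative to background across that dose range.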

Salmonella typhimurium [3] = experiment: Ames activity in TA 98+S9, expressed as maximum fold increase in mutation frequency; format: functional, Salmonella enterica subsp. enterica serovar Typhimurium; in short: as §2
Salmonella typhimurium [4] = experiment: Mutagenicity (Ames activity) for Salmonella Typhimurium TA100 in the presence of rat liver S9 mix, at 100 ug/plate conc.; format: functional, Salmonella enterica subsp. enterica serovar Typhimurium
In short: (§3)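 Ames plate incorporation assay with S. typhimurium TA98 and TA100, run as described by Maron and Ames. Metabolic activation used S9 mix from livers of Aroclor 1254-treated Sprague–Dawley rats with an NADPH-generating cofactor system. Test substance given at 3.3–100 µg/plate. Read-out was revertant colonies per plate against a solvent control.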

Salmonella typhimurium [5] = experiment: Mutagenicity (Ames activity) for Salmonella Typhimurium TA98 in the presence of rat liver S9 mix, at 10 ug/plate conc.; format: functional, Salmonella enterica subsp. enterica serovar Typhimurium; in short: as §3
Salmonella typhimurium [6] = experiment: Mutagenicity (Ames activity) for Salmonella Typhimurium TA98 in the presence of rat liver S9 mix, at 33 ug/plate conc.; format: functional, Salmonella enterica subsp. enterica serovar Typhimurium; in short: as §3
Salmonella typhimurium [7] = experiment: Mutagenicity (Ames activity) for Salmonella Typhimurium TA100 in the presence of rat liver S9 mix, at 3.3 ug/plate conc.; format: functional, Salmonella enterica subsp. enterica serovar Typhimurium; in short: as §3
Salmonella typhimurium [8] = experiment: Mutagenicity (Ames activity) for Salmonella Typhimurium TA98 in the presence of rat liver S9 mix, at 100 ug/plate conc.; format: functional, Salmonella enterica subsp. enterica serovar Typhimurium; in short: as §3
Salmonella typhimurium [9] = experiment: Mutagenicity (Ames activity) for Salmonella Typhimurium TA98 in the presence of rat liver S9 mix, at 3.3 ug/plate conc.; format: functional, Salmonella enterica subsp. enterica serovar Typhimurium; in short: as §3
Salmonella typhimurium [10] = experiment: Mutagenicity (Ames activity) for Salmonella Typhimurium TA100 in the presence of rat liver S9 mix, at 33 ug/plate conc.; format: functional, Salmonella enterica subsp. enterica serovar Typhimurium; in short: as §3
Salmonella typhimurium [11] = experiment: Mutagenicity (Ames activity) for Salmonella Typhimurium TA100 in the presence of rat liver S9 mix, at 10 ug/plate conc.; format: functional, Salmonella enterica subsp. enterica serovar Typhimurium; in short: as §3
[12] = Half life in rat was reported; format: ADME, organism-based; conditions: in vivo
In short: (§4)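 Rats received a DMA:PEG:H2O 1:1:1 solution, iv at 10 µmol/kg and po at 30 µmol/kg. Half-life, Vss, clearance, Cmax, Tmax and oral bioavailability were derived from plasma levels.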

[13] = molecular target: T2, Neuropeptide Y receptor type 5 (Rattus norvegicus, UniProt Q63634); experiment: Binding affinity against rat Neuropeptide Y receptor Y5; in short: as §1
T2 sequence (Q63634 whole entry): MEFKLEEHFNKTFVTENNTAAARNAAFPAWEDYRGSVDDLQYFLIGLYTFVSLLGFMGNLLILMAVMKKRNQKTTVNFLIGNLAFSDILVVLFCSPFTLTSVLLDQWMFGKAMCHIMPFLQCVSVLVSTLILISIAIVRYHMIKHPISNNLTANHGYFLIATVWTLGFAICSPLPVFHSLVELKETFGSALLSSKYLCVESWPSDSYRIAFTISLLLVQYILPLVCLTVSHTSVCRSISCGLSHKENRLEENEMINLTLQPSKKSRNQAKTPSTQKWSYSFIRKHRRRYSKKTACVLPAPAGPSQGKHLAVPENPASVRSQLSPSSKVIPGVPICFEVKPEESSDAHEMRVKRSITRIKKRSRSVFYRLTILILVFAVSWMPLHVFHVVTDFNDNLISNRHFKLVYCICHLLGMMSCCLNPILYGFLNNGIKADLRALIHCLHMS

[14] = Compound was evaluated for functional antagonism of NPY activity in cellular Ca flux
[15] = molecular target: T1, Neuropeptide Y receptor type 5; experiment: In vitro human Neuropeptide Y receptor Y5 functional antagonism (reporter gene assay)
[16] = Bioavailability in rat; format: ADME, organism-based; conditions: in vivo, read-out: Bioavailabiility; in short: as §4

- IC50 [1]: 2200 nM
Structure (SMILES): CCn1c2ccccc2c2cc(N(C)C(=O)CCc3ccncc3)ccc21

- IC50 [1]: 12 nM
Structure (SMILES): CC(C)n1c2ccccc2c2c(F)c(NC(=O)N3CCOCC3)c(F)cc21

- IC50 [1]: 3400 nM
Structure (SMILES): CCn1c2ccccc2c2cc(CNC(=O)Cc3ccncc3)ccc21

Structure (SMILES): Cc1c(N)ccc2c1c1ccccc1n2C(C)C
- NI (Salmonella typhimurium [2]): no increase

- IC50 [1]: 1 nM
Structure (SMILES): CC(C)n1c2ccccc2c2cc(NC(=O)CCc3ccncc3)ccc21

- IC50 [1]: 15 nM
Structure (SMILES): CS(=O)(=O)n1c2ccccc2c2cc(NC(=O)N3CCOCC3)ccc21

Structure (SMILES): CC(C)(C)Cn1c2ccccc2c2cc(N)ccc21
- Mutation frequency (Salmonella typhimurium [3]): 5

- IC50 [1]: 300 nM
Structure (SMILES): O=C(CCc1ccncc1)Nc1ccc(C(=O)c2ccccc2)cc1

- IC50 [1]: 390 nM
Structure (SMILES): Cc1cc2c(c(C)c1NC(=O)N1CCOCC1)c1ccccc1n2C(C)C

Structure (SMILES): Cc1cc2c(c(C)c1N)c1ccccc1n2C(C)C
- NI (Salmonella typhimurium [2]): no increase

Structure (SMILES): Cc1cccc2c3cc(N)ccc3n(C(C)C)c12
- Mutation frequency (Salmonella typhimurium [3]): 6

- IC50 [1]: 350 nM
Structure (SMILES): O=C(CSc1ccncc1)Nc1ccc(C(=O)c2ccccc2)cc1

Structure (SMILES): CCn1c2ccccc2c2cc(N)ccc21
- Revertant colonies per plate (Salmonella typhimurium [4]): 483
- Revertant colonies per plate (Salmonella typhimurium [5]): 1416
- Mutation frequency (Salmonella typhimurium [3]): 43
- Revertant colonies per plate (Salmonella typhimurium [6]): 1227
- Revertant colonies per plate (Salmonella typhimurium [7]): 192
- Revertant colonies per plate (Salmonella typhimurium [8]): 897
- Revertant colonies per plate (Salmonella typhimurium [9]): 623
- Revertant colonies per plate (Salmonella typhimurium [10]): 466
- Revertant colonies per plate (Salmonella typhimurium [11]): 358

Structure (SMILES): CC(C)n1c2ccccc2c2cc(N)c(Cl)cc21
- Mutation frequency (Salmonella typhimurium [3]): 43

- IC50 [1]: 270 nM
Structure (SMILES): CCOc1c(NC(=O)N2CCOCC2)ccc2c1c1ccccc1n2C(C)C

Structure (SMILES): Nc1ccc2c(c1)c1ccccc1n2C1CCOC1 (stereo unspecified)
- Mutation frequency (Salmonella typhimurium [3]): 66

- IC50 [1]: 710 nM
Structure (SMILES): Cc1c(NC(=O)N2CCOCC2)cc(C)c2c1c1ccccc1n2C(C)C

- IC50 [1]: 40 nM
Structure (SMILES): O=C(Nc1ccc2c(c1)c1ccccc1n2C1CCOC1)N1CCOCC1 (stereo unspecified)

- IC50 [1]: 78 nM
Structure (SMILES): CC(C)(C)Cn1c2ccccc2c2cc(NC(=O)N3CCOCC3)ccc21

- IC50 [1]: 3 nM
Structure (SMILES): CC(C)n1c2ccc(F)cc2c2cc(NC(=O)N3CCOCC3)ccc21

- half-life [12]: 15 min
- IC50 [1]: 2 nM
- IC50 [13]: 7 nM
- IC50 [14]: 2 nM
- IC50 [15]: 11 nM
- bioavailability [16]: 1%
Structure (SMILES): CCn1c2ccccc2c2cc(NC(=O)CCc3ccncc3)ccc21

- IC50 [1]: 350 nM
Structure (SMILES): CN(C)S(=O)(=O)n1c2ccccc2c2cc(NC(=O)N3CCOCC3)ccc21

- IC50 [1]: 700 nM
Structure (SMILES): CCn1c2ccccc2c2cc(C(=O)NCCc3ccncc3)ccc21
